Source: ChEMBL document CHEMBL1138910, “Racemic and chiral sulfoxides as potential prodrugs of 4-pyrone COX-2 inhibitors” (Bioorg Med Chem Lett, 2006)
pIC50: −log10 of the molar value. Converted amounts (≈) assume the structure as drawn.

Key:
[1] = molecular target: T1, Prostaglandin G/H synthase 2 (Homo sapiens, UniProt P35354); experiment: Inhibition of COX2 in human whole blood; format: tissue-based
T1 sequence (P35354 whole entry): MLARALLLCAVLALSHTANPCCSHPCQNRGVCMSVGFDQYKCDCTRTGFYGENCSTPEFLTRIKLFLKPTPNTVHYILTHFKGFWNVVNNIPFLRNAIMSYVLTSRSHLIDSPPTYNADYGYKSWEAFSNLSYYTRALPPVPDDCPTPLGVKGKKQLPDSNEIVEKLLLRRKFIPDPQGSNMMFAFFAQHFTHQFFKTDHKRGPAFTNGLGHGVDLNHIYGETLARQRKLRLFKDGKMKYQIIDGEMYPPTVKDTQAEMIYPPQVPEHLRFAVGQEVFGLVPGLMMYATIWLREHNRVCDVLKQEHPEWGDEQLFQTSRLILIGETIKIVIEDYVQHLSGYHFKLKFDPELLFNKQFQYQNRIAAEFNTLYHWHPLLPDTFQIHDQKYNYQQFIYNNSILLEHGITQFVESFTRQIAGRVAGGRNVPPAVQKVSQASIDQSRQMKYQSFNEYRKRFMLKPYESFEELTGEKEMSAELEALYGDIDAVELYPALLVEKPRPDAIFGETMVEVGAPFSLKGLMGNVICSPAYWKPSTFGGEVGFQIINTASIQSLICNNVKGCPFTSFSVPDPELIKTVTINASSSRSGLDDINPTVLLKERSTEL

[2] = Metabolic stability in rat liver microsomes at 5 uM after 30 min […]; format: ADME, Microsome; settings: in the assay text read “37 degC” for “30 degC”, read-out: Stability
[3] = Metabolic stability in human liver microsomes at 5 uM after 30 min […]; format: ADME, Microsome; settings: in the assay text read “37 degC” for “30 degC”, read-out: Stability
[4] = Solubility in simulated gastric fluid at pH 1.8, 37 degC after 24 hrs; format: physicochemical
Rattus norvegicus [5] = organism: Rattus norvegicus; experiment: Inhibition of yeast-induced pyresis in Wistar rat; format: functional
How it was run: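 Yeast-induced pyresis in rats, an acute therapeutic protocol with a single oral dose. Temperature was measured at 1 h intervals from 1 to 5 h after dosing. ED50 was derived from four doses with six to eight animals per group.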

Rattus norvegicus [6] = experiment: Inhibition of adjuvant-induced arthritis in Wistar rat at 0.01 mg/kg, po; format: functional
How it was run: (§1)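 Adjuvant-induced arthritis in male Wistar rats run as a therapeutic protocol. Compounds were given orally once daily for 7 days, starting on day 14 after arthritis induction. Paw edema was measured 24 h after the last dose. Results are reported as ED50 from four doses (six to eight animals per group) or as % inhibition at the stated dose.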

[7] = Cmax in Wistar rat at 1 mg/kg, po; format: ADME, organism-based; design: dose 1 mg/kg, route oral; settings: in vivo
[8] = Solubility in PBS at pH 7.2, 37 degC after 24 hrs; format: physicochemical
[9] = AUC in Wistar rat at 1 mg/kg, po; format: ADME, organism-based; design: dose 1 mg/kg, route oral; settings: plasma
[10] = Tmax in Wistar rat at 1 mg/kg, po; format: ADME, organism-based; design: dose 1 mg/kg, route oral; settings: in vivo
Rattus norvegicus [11] = experiment: Tmax in Wistar rat after administration as its prodrug at 1 mg/kg, po; format: ADME, organism-based; design: dose 1 mg/kg, route oral; settings: in vivo
Rattus norvegicus [12] = experiment: Cmax in Wistar rat after administration as its prodrug at 1 mg/kg, po; format: ADME, organism-based; design: dose 1 mg/kg, route oral; settings: in vivo
Rattus norvegicus [13] = experiment: Ratio AUC for prodrug to the parent compound in Wistar rat at 1 mg/kg, po; format: ADME, organism-based; design: dose 1 mg/kg, route oral; settings: in vivo
Rattus norvegicus [14] = experiment: AUC in Wistar rat after administration as its prodrug at 1 mg/kg, po; format: ADME, organism-based, Plasma; design: dose 1 mg/kg, route oral; settings: in vivo
Rattus norvegicus [15] = experiment: Inhibition of adjuvant-induced arthritis in Wistar rat at 0.1 mg/kg, po; format: functional; how it was run: as §1
Rattus norvegicus [16] = experiment: Activity against adjuvant-induced arthritis in po dosed Wistar rat; format: functional, organism-based; how it was run: as §1

| SMILES | pIC50 [1] | remaining at 0.5 h, 5 µM [2] | remaining at 0.5 h, 5 µM [3] | solubility at 24 h [4] | solubility at 24 h [8] | ED50 (Rattus norvegicus [5]) | also measured |
| --- | --- | --- | --- | --- | --- | --- | --- |
| Cc1cc(=O)c(Oc2ccc(Br)cc2F)c(-c2ccc([S+](C)[O-])cc2)o1 (configuration not stated) | – | 77% | 64% | 31 µg/mL (≈ 70.9 µM) | 15 µg/mL (≈ 34.3 µM) | 2.8 mg/kg | inhibition in vivo at 0.01 mg/kg (Rattus norvegicus [6]): 58%; Cmax [7]: 37 ng/mL; AUC [9]: 43 ng·h/mL; Tmax [10]: 0.3 h |
| Cc1cc(=O)c(Oc2ccc(Br)cc2F)c(-c2ccc(S(C)(=O)=O)cc2)o1 | – | 34% | 12% | 4 µg/mL (≈ 8.82 µM) | 1 µg/mL (≈ 2.21 µM) | 3.2 mg/kg | Tmax (Rattus norvegicus [11]): 1.5 h; inhibition in vivo at 0.01 mg/kg (Rattus norvegicus [6]): 60%; Cmax [7]: 177 ng/mL; Cmax (Rattus norvegicus [12]): 243 ng/mL; Ratio AUC (Rattus norvegicus [13]): 28; AUC [9]: 1270 ng·h/mL; Tmax [10]: 2.2 h; AUC (Rattus norvegicus [14]): 1125 ng·h/mL |
| Cc1cc(=O)c(Oc2ccc(Cl)cc2F)c(-c2ccc([S@@+](C)[O-])cc2)o1 | – | 87% | 48% | – | – | – | – |
| Cc1cc(=O)c(Oc2ccc(Br)cc2F)c(-c2ccc([S@@+](C)[O-])cc2)o1 | 5.80 | 93% | 62% | – | – | – | – |
| Cc1cc(=O)c(Oc2ccc(F)cc2F)c(-c2ccc([S+](C)[O-])cc2)o1 (configuration not stated) | 6.04 | 54% | 24% | 527 µg/mL (≈ 1400 µM) | 150 µg/mL (≈ 399 µM) | 1.3 mg/kg | Cmax [7]: 1310 ng/mL; inhibition in vivo at 0.1 mg/kg (Rattus norvegicus [15]): 59%; AUC [9]: 1310 ng·h/mL; Tmax [10]: 0.3 h |
| Cc1ccc(-c2ncc(Cl)cc2-c2ccc(S(C)(=O)=O)cc2)cn1 [ETORICOXIB] | – | – | – | – | – | 1 mg/kg | EC50 (Rattus norvegicus [16]): 0.44 mg/kg |
| CS(=O)(=O)c1ccc(C2=C(c3ccccc3)C(=O)OC2)cc1 [ROFECOXIB] | – | – | – | – | – | 0.9 mg/kg | EC50 (Rattus norvegicus [16]): 0.3 mg/kg |
| Cc1cc(=O)c(Oc2ccc(F)cc2F)c(-c2ccc(S(C)(=O)=O)cc2)o1 | – | 26% | 2% | 9 µg/mL (≈ 22.9 µM) | 7 µg/mL (≈ 17.8 µM) | 0.7 mg/kg | Tmax (Rattus norvegicus [11]): 2.3 h; Cmax [7]: 1510 ng/mL; Cmax (Rattus norvegicus [12]): 2959 ng/mL; inhibition in vivo at 0.1 mg/kg (Rattus norvegicus [15]): 68%; Ratio AUC (Rattus norvegicus [13]): 14; AUC [9]: 9220 ng·h/mL; Tmax [10]: 1 h; AUC (Rattus norvegicus [14]): 18646 ng·h/mL |
| Cc1cc(=O)c(Oc2ccc(Cl)cc2F)c(-c2ccc(S(C)(=O)=O)cc2)o1 | – | 27% | 6% | 18 µg/mL (≈ 44 µM) | 5 µg/mL (≈ 12.2 µM) | 0.8 mg/kg | inhibition in vivo at 0.1 mg/kg (Rattus norvegicus [15]): 63% |
| Cc1cc(=O)c(Oc2ccc(Cl)cc2F)c(-c2ccc([S+](C)[O-])cc2)o1 (configuration not stated) | – | 86% | 57% | 70 µg/mL (≈ 178 µM) | 37 µg/mL (≈ 94.2 µM) | 2.3 mg/kg | inhibition in vivo at 0.1 mg/kg (Rattus norvegicus [15]): 56% |
| Cc1cc(=O)c(Oc2ccc(Br)cc2F)c(-c2ccc([S@+](C)[O-])cc2)o1 | 6.70 | 80% | 42% | – | – | – | – |

More lines, main results first:

| pIC50 [1] | remaining at 0.5 h, 5 µM [2] | remaining at 0.5 h, 5 µM [3] | solubility at 24 h [4] | solubility at 24 h [8] | SMILES | ED50 (Rattus norvegicus [5]) | also measured |
| --- | --- | --- | --- | --- | --- | --- | --- |
| 6.57 | 38% | 17% | – | – | Cc1cc(=O)c(Oc2ccc(F)cc2F)c(-c2ccc([S@+](C)[O-])cc2)o1 | – | – |
| 5.68 | 55% | 20% | – | – | Cc1cc(=O)c(Oc2ccc(F)cc2F)c(-c2ccc([S@@+](C)[O-])cc2)o1 | – | – |
| – | 67% | 41% | – | – | Cc1cc(=O)c(Oc2ccc(Cl)cc2F)c(-c2ccc([S@+](C)[O-])cc2)o1 | – | – |
